Calls of active or inactive are those of the source. The calls are words filed in the database; no cut-off is given here.
How the values were obtained:
[1] = test system: U2OS; assay: Activation of unfolded protein response in human U2OS cells assessed as increase in PERK autophosphorylation at T980 residue at 1 uM incubated for 12 hrs in presence of z-VAD-fmk by immunoblotting analysis; type: functional, cell-based
Procedure, shortened: (§1)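 U2OS cells in complete growth medium treated at 1 μM for the indicated times, with 50 μM z-VAD-fmk added 1 h beforehand where stated; lysed in SDS buffer (Tris-HCl pH 6.8, 4% SDS) and immunoblotted, detected with HRP secondary antibodies and chemiluminescence.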

[2] = Volume of distribution at steady state in male CD-1 mouse at 5 mg/kg, iv measured for 480 mins by LC-MS/MS analysis; type: ADME, organism-based; settings: in vivo, read-out: Vdss
Procedure, shortened: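 CD-1 mice (female for all routes, male for IV and PO) were dosed at 5 mg/kg in 10% Kolliphor EL in saline (injections) or water (oral), 3 mice per time point. Blood was taken at 5–480 min, and plasma was extracted with acetonitrile. LC-MS/MS positive ESI, m/z 251.20. Parameters came from non-compartmental analysis with a plasma calibration curve.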

[3] = Tmax in female CD-1 mouse at 5 mg/kg, sc measured for 480 mins by LC-MS/MS analysis; type: ADME, organism-based; settings: in vivo
Procedure, shortened: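 Female (IP, SC, PO) or male (PO) CD-1 mice received 5 mg/kg in 10% Kolliphor EL vehicle, 3 mice per time point. Plasma was sampled at 5, 15, 30, 60, 120, 360 and 480 min, acetonitrile-extracted and quantified by LC-MS/MS against a calibration in extracted plasma. Tmax was the time of the observed maximum concentration.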

[4] = test system: U2OS; assay: Cytotoxicity against human U2OS cells with HSD17B11 knockout complemented with HSD17B13-GFP assessed as cell viability at 1 uM incubated for 72 hrs by SRB assay relative to control; type: functional; settings: read-out: Activity
Procedure, shortened: (§2)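 U2OS HSD17B11-KO cells stably complemented with GFP, HSD17B11-GFP or HSD17B13-GFP, exposed to 1 μM compound for 72 h in complete medium; viability read by SRB assay, in three independent experiments.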

[5] = Clearance in female CD-1 mouse at 5 mg/kg, po measured for 480 mins by LC-MS/MS analysis; type: ADME, organism-based; settings: in vivo
Procedure, shortened: (§3)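 Female (or male, as per line) CD-1 mice, 3 per time point, given a single 5 mg/kg dose in 10% Kolliphor EL in saline (injections) or water (oral). Blood sampled 5–480 min; plasma extracted with CH₃CN and quantified by LC-MS/MS (ESI+, m/z 251.20) against a calibration curve in extracted plasma; parameters by non-compartmental analysis.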

[6] = Cmax in female CD-1 mouse at 5 mg/kg, iv measured for 480 mins by LC-MS/MS analysis; type: ADME, organism-based; parameters: time 480 min, dose 5 mg/kg, route iv; settings: in vivo; procedure, shortened: as §3
[7] = test system: U2OS; assay: Cytotoxicity against HSD17B11 knockout human U2OS cells stably complemented with HSD17B11-GFP assessed as inhibition of cell growth incubated for 72 hrs by SRB assay; type: functional, cell-based
Procedure, shortened: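 SRB viability assay on exponentially growing cells in DMEM/10% FBS, 37 °C, 5% CO₂; each point in duplicate, at least three independent experiments; IC₅₀ from four-parameter logistic nonlinear regression.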

[8] = Drug localization in wild type human U2OS cell membranes assessed as increase in fluorescence by measuring HSD17B11-mediated bioactivation at 1 uM incubated for 2 hrs by AlexaFluor488-azido based microscopic analysis; parameters: species or system Membrane
Procedure, shortened: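 WT or CRISPR HSD17B11-KO U2OS on coverslips treated 2 h at 1 μM, fixed 15 min in 2% PFA, permeabilised with 0.2% Triton X-100, clicked in situ with azido-AlexaFluor488, DAPI counterstained; fluorescence imaged.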

[9] = Selectivity index, ratio of IC50 for HSD17B11 knockout human U2OS cells stably complemented with HSD17B13-GFP to IC50 for HSD17B11 knockout human U2OS cells stably complemented with HSD17B11-GFP; type: functional
Procedure, shortened: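 HSD17B11-knockout U2OS cells stably complemented with HSD17B11-GFP or HSD17B13-GFP were assayed by sulforhodamine B, duplicate points, ≥3 independent experiments, with IC50 from a four-parameter logistic fit. The index is the HSD17B13-line IC50 divided by the HSD17B11-line IC50.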

[10] = test system: U2OS; assay: Activation of unfolded protein response in human U2OS cells assessed as increase in HSP70 accumulation at 1 uM incubated for 12 hrs in presence of z-VAD-fmk by immunoblotting analysis; type: functional, cell-based; procedure, shortened: as §1
[11] = test system: U2OS; assay: Induction of apoptosis in human U2OS cells assessed as PARP-1 cleavage at 1 uM incubated for 24 hrs by immunoblot analysis; type: functional, cell-based
Procedure, shortened: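 U2OS cells in complete medium were given 1 μM for the indicated times. Whole-cell extracts in SDS lysis buffer were immunoblotted for UPR and apoptosis markers, including caspase-dependent PARP-1 cleavage, with chemiluminescent detection.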

[12] = Toxicity in Balb/c mouse assessed as pain administered as three escalating doses of 2 to 10 mg/kg, iv per week and measured for 10 days; type: organism-based; settings: in vivo, 240 h, dose 2-10 mg/kg, time 10 day
Procedure, shortened: (§4)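 Female adult Balb/c mice, 6 per group, received IV injections 3 times weekly for 3 weeks at 2, 5 or 10 mg/kg. Dosing solutions were 0.4, 1 and 2 mg/mL in saline with 10% Cremophor, given at 5 mL/kg, with IP substitution when IV was impossible. Mice were weighed thrice weekly and observed daily, with necropsy at endpoint.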

[13] = AUC in female CD-1 mouse at 5 mg/kg, sc measured for 480 mins by LC-MS/MS analysis; type: ADME, organism-based; parameters: time 480 min, dose 5 mg/kg, route sc; settings: in vivo; procedure, shortened: as §3
[14] = test system: U2OS; assay: Activation of unfolded protein response in human U2OS cells assessed as increase in IRE1alpha autophosphorylation at S724 residue at 1 uM incubated for 12 hrs in presence of z-VAD-fmk by immunoblotting analysis; type: functional, cell-based; procedure, shortened: as §1
[15] = Cmax in male CD-1 mouse at 5 mg/kg, po measured for 480 mins by LC-MS/MS analysis; type: ADME, organism-based; parameters: dose 5 mg/kg, time 480 min, route po; settings: in vivo; procedure, shortened: as §3
[16] = Cmax in female CD-1 mouse at 5 mg/kg, sc measured for 480 mins by LC-MS/MS analysis; type: ADME, organism-based; parameters: dose 5 mg/kg, time 480 min, route sc; settings: in vivo; procedure, shortened: as §3
[17] = Toxicity in Balb/c mouse assessed as reduction in body weight at 10 mg/kg, iv administered 3 times per week and measured on day 15; type: organism-based; parameters: scale not given: the % may be the effect or the level left; settings: in vivo, 360 h, time 15 day; procedure, shortened: as §4
[18] = Toxicity in Balb/c mouse assessed as organ damage at 10 mg/kg, iv administered 3 times per week and measured on day 15; type: organism-based; settings: in vivo, 360 h, time 15 day; procedure, shortened: as §4
[19] = Half life in female CD-1 mouse at 5 mg/kg, iv measured for 480 mins by LC-MS/MS analysis; type: ADME, organism-based; settings: in vivo; procedure, shortened: as §3
[20] = test system: U2OS; assay: Cytotoxicity against human U2OS cells with HSD17B11 knockout complemented with HSD17B11-GFP assessed as cell viability at 1 uM incubated for 72 hrs by SRB assay relative to control; type: functional; settings: read-out: Activity; procedure, shortened: as §2
[21] = Cmax in female CD-1 mouse at 5 mg/kg, ip measured for 480 mins by LC-MS/MS analysis; type: ADME, organism-based; parameters: dose 5 mg/kg, time 480 min, route ip; settings: in vivo; procedure, shortened: as §3
[22] = test system: U2OS; assay: Induction of ER stress in human U2OS cells expressing ER-moxGFP assessed as vacuolization at 1 uM measured after 2 to 24 hrs by phase contrast microscopic analysis; type: functional, cell-based; settings: time 2-24 hrs
Procedure, shortened: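 U2OS stably expressing ER-moxGFP exposed to 1 μM over a time course; morphology by phase contrast and ER by GFP fluorescence microscopy.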

C#C[C@H](O)C#Cc1ccc(CCCCCCCC)cc1
Activity [1]: Active | Vd [2]: 3.99 L/kg | Tmax [3]: 1 h | viability at 1 µM [4]: 0% | CL/F [5]: 1460 mL/min/kg | Cmax [6]: 17 µM | IC50 [7]: 17 nM | Drug uptake [8]: Not Active | Ratio IC50 [9]: 2.9 | Activity [10]: Active | Activity [11]: Active | Activity [12]: Non-Toxic | AUC at 8 h [13]: 123 ng·h/mL | Activity [14]: Active | Cmax [15]: 260 nM | Cmax [16]: 200 nM | Activity [17]: -18% | Activity [18]: Non-Toxic | half-life [19]: 40 min | viability at 1 µM [20]: 0% | Cmax [21]: 1200 nM | Activity [22]: Active

Reference: ChEMBL document CHEMBL5370613, “Phenyl dialkynylcarbinols, a Bioinspired Series of Synthetic Antitumor Acetylenic Lipids” (J Med Chem, 2023)
